Source: ChEMBL document CHEMBL1123266, “Antibacterial activity of phosphono dipeptides related to alafosfalin” (J Med Chem, 1986)
Converted amounts (≈) assume the structure as drawn.

Tests used:
Serratia marcescens [1] = assay: Minimum inhibitory concentration (MIC) to control the growth of Serratia marcescens strain PCM 549.; assay type: functional
In short: (§1)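 Doubling dilutions of compound were made in a defined liquid peptide medium free of peptide-mimetic antagonists, final 0.065–512 μg/mL. The inoculum was an overnight 37 °C culture diluted to about 4 × 10^6 cfu/mL, incubated overnight at 37 °C. Non-turbid samples were subcultured (0.1 mL) onto solid peptide-medium agar and incubated overnight at 37 °C to assign MIC.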

Bacillus subtilis [2] = assay: Minimum inhibitory concentration (MIC) to control the growth of Bacillus subtilis strain PCM 1949.; assay type: functional; in short: as §1
Escherichia coli [3] = assay: Minimum inhibitory concentration (MIC) to control the growth of Escherichia coli strain PCM 2057; assay type: functional; in short: as §1
Escherichia coli [4] = assay: Concentration (IC50) to inhibit the growth of Escherichia coli.; assay type: functional, organism-based
In short: (§2)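 Broth dilution in a defined liquid peptide medium lacking antagonists of small peptide mimetics. Inocula were overnight cultures grown in this medium at 37 °C and diluted to about 4 × 10^6 cfu/mL. Compound was tested as a doubling dilution series, final 0.065–512 μg/mL, incubated overnight at 37 °C. Turbidity was read, and IC50 is the concentration reducing 24-h growth to 50% of control.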

Enterococcus faecalis [5] = assay: Minimum inhibitory concentration (MIC) to control the growth of Streptococcus faecalis strain PCM 896; assay type: functional; in short: as §1
Staphylococcus aureus [6] = assay: Minimum inhibitory concentration (MIC) to control the growth of Staphylococcus aureus strain PCM 2054.; assay type: functional; in short: as §1
Serratia marcescens [7] = assay: Concentration (IC50) to inhibit the growth of Serratia marcescens.; assay type: functional, organism-based; in short: as §2
Enterococcus faecalis [8] = assay: Concentration (IC50) to inhibit the growth of Streptococcus faecalis.; assay type: functional, organism-based; in short: as §2
Klebsiella aerogenes [9] = assay: Minimum inhibitory concentration (MIC) to control the growth of Klebsiella aerogenes strain PCM 2063; assay type: functional; in short: as §1
Bacillus subtilis [10] = assay: Concentration (IC50) to inhibit the growth of Bacillus subtilis; assay type: functional, organism-based; in short: as §2
Klebsiella aerogenes [11] = assay: Concentration (IC50) to inhibit the growth of Klebsiella aerogenes.; assay type: functional, organism-based; in short: as §2
Staphylococcus aureus [12] = assay: Concentration (IC50) to inhibit the growth of Staphylococcus aureus.; assay type: functional, organism-based; in short: as §2

Row | Structure (SMILES) | MIC (Serratia marcescens [1]) [µg/mL] | MIC (Bacillus subtilis [2]) [µg/mL] | MIC (Escherichia coli [3]) [µg/mL] | IC50 (Escherichia coli [4]) [µg/mL] | MIC (Enterococcus faecalis [5]) [µg/mL] | MIC (Staphylococcus aureus [6]) [µg/mL] | IC50 (Serratia marcescens [7]) [µg/mL] | IC50 (Enterococcus faecalis [8]) [µg/mL] | MIC (Klebsiella aerogenes [9]) [µg/mL] | IC50 (Bacillus subtilis [10]) [µg/mL] | IC50 (Klebsiella aerogenes [11]) [µg/mL] | IC50 (Staphylococcus aureus [12]) [µg/mL]
1 | CC(C)CC(N)C(=O)NC(C1CCCCC1)P(=O)(O)O (stereo not given) | > 512 | > 512 | > 512 | > 512 | > 512 | > 512 | > 512 | > 512 | > 512 | > 512 | > 512 | > 512
2 | CC(N)C(=O)NC(C12CC3CC(CC(C3)C1)C2)P(=O)(O)O (stereo not given) | > 512 | > 512 | > 512 | > 512 | > 512 | > 512 | > 512 | > 512 | > 512 | > 512 | > 512 | > 512
3 | CC(C)CC(N)C(=O)NC(CCC(=O)O)P(=O)(O)O (stereo not given) | > 512 | 128 (≈ 432 µM) | 128 (≈ 432 µM) | 18 (≈ 60.8 µM) | > 512 | > 512 | 16 (≈ 54 µM) | 32 (≈ 108 µM) | 128 (≈ 432 µM) | 14 (≈ 47.3 µM) | 22 (≈ 74.3 µM) | 128 (≈ 432 µM)
4 | CC(N)C(=O)NC(C(C)C)P(=O)(O)O (stereo not given) | > 512 | > 512 | > 512 | > 512 | > 512 | > 512 | > 512 | 0.09 (≈ 0.401 µM) | > 512 | > 512 | > 512 | 6.8 (≈ 30.3 µM)
5 | CC(C)CC(N)C(=O)NC(C(C)(C)C)P(=O)(O)O (stereo not given) | > 512 | > 512 | > 512 | > 512 | > 512 | > 512 | > 512 | > 512 | > 512 | > 512 | > 512 | > 512
6 | CC(=O)OCC(NC(=O)C(C)N)P(=O)(O)O (stereo not given) | > 512 | > 512 | > 512 | > 512 | > 512 | > 512 | > 512 | 512 (≈ 2010 µM) | > 512 | > 512 | 96 (≈ 378 µM) | 0.065 (≈ 0.256 µM)
7 | CC(C)CC(N)C(=O)NC(C12CC3CC(CC(C3)C1)C2)P(=O)(O)O (stereo not given) | > 512 | > 512 | > 512 | > 512 | > 512 | > 512 | > 512 | > 512 | > 512 | > 512 | > 512 | > 512
8 | CC(=O)OCC(NC(=O)C(N)CC(C)C)P(=O)(O)O (stereo not given) | > 512 | > 512 | > 512 | > 512 | > 512 | > 512 | > 512 | 0.065 (≈ 0.219 µM) | > 512 | 1.4 (≈ 4.73 µM) | > 512 | > 512
9 | CC(N)C(=O)NC(CCC(=O)O)P(=O)(O)O (stereo not given) | > 512 | 16 (≈ 62.9 µM) | 64 (≈ 252 µM) | 5.6 (≈ 22 µM) | > 512 | 256 (≈ 1010 µM) | 0.065 (≈ 0.256 µM) | 32 (≈ 126 µM) | 128 (≈ 504 µM) | 14 (≈ 55.1 µM) | 4.8 (≈ 18.9 µM) | 1.8 (≈ 7.08 µM)
10 | CC(N)C(=O)N1CCCC1P(=O)(O)O (stereo not given) | > 512 | > 512 | > 512 | > 512 | > 512 | > 512 | > 512 | > 512 | > 512 | > 512 | > 512 | > 512
